The source made the active and inactive calls. The rule behind the calls is not given here.
Tests used:
[1] = test system: Mus musculus; assay: Antidepressant activity in TrkB F616A knock in mouse assessed as reduction of immobility time at 5 mg/kg, po administered for 21 days by forced swim test assay in presence of TrkB F616A inhibitor 1NMPP1; format: functional, organism-based; set-up: dose 5 mg/kg
[2] = test system: Mus musculus; assay: Toxicity in C57BL/6J mouse assessed as pathological changes in liver at 5 mg/kg, po for 3 weeks; format: organism-based; set-up: dose 5 mg/kg, route oral; settings: in vivo, 504 h
How it was run: (§1)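 Mice were dosed orally at 5 mg/kg for 3 weeks, with saline-treated controls. Major organs were examined for pathological changes, and a complete blood count was done.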

[3] = test system: Mus musculus; assay: Antidepressant activity in C57BL/6J mouse assessed as decrease in immobility at 5 mg/kg, po administered for 21 days measured last 4 mins of total 6 mins observation time by forced swim test; format: functional, organism-based; set-up: dose 5 mg/kg
How it was run: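 Male C57BL/6J mice, 2–3 months old, were gavaged with saline or compound at 5 mg/kg for 21 days. Mice were acclimated to the test room for 2 days. There was no pre-swim. Each mouse swam for 6 min in a 16 cm cylinder of water 14 cm deep at 24 °C. Immobility was scored blind over the last 4 min; mean ± SEM, ANOVA.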

[4] = target: BDNF/NT-3 growth factors receptor (Rattus norvegicus) (UniProt Q63604); assay: Agonist activity at TrkB in E17 rat primary cortical neurons assessed as TrkB phosphorylation at 817 at 500 nM after 15 mins by immunoblotting; format: functional, cell-based; settings: Cerebral cortex neuron
BDNF/NT-3 growth factors receptor (Rattus norvegicus), sequence (Q63604 whole entry): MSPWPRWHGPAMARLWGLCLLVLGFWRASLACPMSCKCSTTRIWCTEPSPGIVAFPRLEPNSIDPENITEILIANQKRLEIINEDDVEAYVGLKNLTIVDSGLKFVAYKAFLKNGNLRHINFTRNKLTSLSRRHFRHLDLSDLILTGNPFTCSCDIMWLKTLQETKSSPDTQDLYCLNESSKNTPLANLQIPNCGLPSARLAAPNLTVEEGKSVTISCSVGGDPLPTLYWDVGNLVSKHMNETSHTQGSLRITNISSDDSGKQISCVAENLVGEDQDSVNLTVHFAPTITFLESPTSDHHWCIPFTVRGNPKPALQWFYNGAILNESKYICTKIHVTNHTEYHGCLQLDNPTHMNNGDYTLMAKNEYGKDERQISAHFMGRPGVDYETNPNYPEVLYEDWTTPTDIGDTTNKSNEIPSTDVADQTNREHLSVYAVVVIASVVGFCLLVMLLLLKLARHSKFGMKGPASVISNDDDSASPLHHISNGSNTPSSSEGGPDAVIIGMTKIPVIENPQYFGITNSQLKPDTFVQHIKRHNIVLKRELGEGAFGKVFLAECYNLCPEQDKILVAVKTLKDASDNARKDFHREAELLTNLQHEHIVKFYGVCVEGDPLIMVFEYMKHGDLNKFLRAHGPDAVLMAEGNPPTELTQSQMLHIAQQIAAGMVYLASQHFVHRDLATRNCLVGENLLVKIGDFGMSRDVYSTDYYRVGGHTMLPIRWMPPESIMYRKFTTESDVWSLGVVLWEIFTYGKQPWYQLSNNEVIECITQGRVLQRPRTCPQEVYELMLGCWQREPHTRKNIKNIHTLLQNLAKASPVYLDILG
How it was run: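 Rat cortical neurons from E17 embryos, 13 DIV, were treated with 500 nM compound for 15 min. Lysates were run on 10% SDS-PAGE and immunoblotted with p-TrkB Y817 antibody at 1:20,000–40,000.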

[5] = target: BDNF/NT-3 growth factors receptor (Rattus norvegicus) (UniProt Q63604); assay: Agonist activity at TrkB in E17 rat primary rat cortical neurons assessed as AKT phosphorylation at Ser 473 at 10 nM after 15 mins by titration assay; format: functional
How it was run: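 Primary cortical neurons were incubated with graded concentrations, starting at 10 nM, for 15 min. Phospho-Akt Ser473 was measured by sandwich ELISA on 20 µg of lysate. Data come from 2 replicated experiment sets, given as mean ± SEM. Comparisons used one-way ANOVA against control and Student's t-test between compounds.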

[6] = target: BDNF/NT-3 growth factors receptor (Rattus norvegicus) (UniProt Q63604); assay: Agonist activity at TrkB in E16 rat embryonic cortical neurons assessed as inhibition of glutamate-induced caspase 3 activation at 10 nM after 30 mins followed by 16 hrs of 50 uM glutamate-challenge by ELISA; format: functional
How it was run: (§2)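 Cortical neurons from E16 rat embryos were pretreated with the indicated compound concentrations for 30 min. They were then challenged with 50 µM glutamate for 16 h. Active caspase-3 in the lysates was measured by ELISA.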

[7] = test system: Mus musculus; assay: Agonist activity at TrkB in C57BL/6J mouse brain assessed as TrkB 706 phosphorylation at 1 mg/kg, po at 1 to 2 hrs by immunoblotting; format: functional, organism-based; set-up: dose 1 mg/kg
How it was run: (§3)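 C57BL/6J mice got a single oral dose of 1 mg/kg. Brains were collected at several time points, about 1 to 16 h after dosing. Lysates were immunoblotted for TrkB phosphorylation and for downstream Akt and MAPK phosphorylation.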

[8] = test system: Mus musculus; assay: Toxicity in C57BL/6J mouse assessed as pathological changes in testis at 5 mg/kg, po for 3 weeks; format: organism-based; set-up: dose 5 mg/kg, route oral; settings: in vivo, 504 h; how it was run: as §1
[9] = test system: Mus musculus; assay: Agonist activity at TrkB in C57BL/6J mouse brain assessed as TrkB 706 phosphorylation at 1 mg/kg, po at 1 hr by immunoblotting; format: functional, organism-based; set-up: dose 1 mg/kg; how it was run: as §3
[10] = test system: Mus musculus; assay: Toxicity in C57BL/6J mouse assessed as pathological changes in spleen at 5 mg/kg, po for 3 weeks; format: organism-based; set-up: dose 5 mg/kg, route oral; settings: in vivo, 504 h; how it was run: as §1
[11] = test system: Mus musculus; assay: Agonist activity at TrkA in C57BL/6J mouse brain lysate assessed as TrkA phosphorylation at Y794 at 5 mg/kg, po administered for 21 days by immunoblotting; format: functional, organism-based; set-up: dose 5 mg/kg
How it was run: (§4)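 Adult male C57BL/6J mice, 8 per group, dosed orally by gavage once daily for 21 days; saline was the vehicle. Brain lysates were immunoblotted with anti-p-TrkA 794 and anti-p-TrkB 817.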

[12] = test system: HEK293; assay: Cytotoxicity against human HEK293 cells assessed as cell death at 50 to 50000 nM after 24 hrs by LDH assay; format: cell-based; settings: hek293, 24 h, 50 µM
[13] = test system: HEK293; assay: Cytotoxicity against human HEK293 cells assessed as inhibition of cell proliferation at up to 50 uM by MTT assay; format: cell-based
[14] = test system: Mus musculus; assay: Toxicity in C57BL/6J mouse assessed as pathological changes in lungs at 5 mg/kg, po for 3 weeks; format: organism-based; set-up: dose 5 mg/kg, route oral; settings: in vivo, 504 h; how it was run: as §1
[15] = test system: Mus musculus; assay: Toxicity in C57BL/6J mouse assessed as pathological changes in brain cortex at 5 mg/kg, po for 3 weeks; format: organism-based; set-up: dose 5 mg/kg, route oral; settings: in vivo, 504 h; how it was run: as §1
[16] = test system: Mus musculus; assay: Neuroprotective activity in po dosed C57BL/6J mouse assessed as TrkB phosphorylation in brain by titration assay; format: functional, organism-based
[17] = test system: Mus musculus; assay: Neuroprotective activity in C57BL/6J mouse assessed as inhibition of kainic acid-induced caspase 3 activation in hippocampus region at 5 mg/kg, po administered 2 to 8 hrs prior to kainic acid challenge measured after 8 hrs by immunoblotting; format: functional, organism-based; set-up: dose 5 mg/kg
[18] = test system: Mus musculus; assay: Agonist activity at TrkB in C57BL/6J mouse brain lysate assessed as TrkB phosphorylation at Y817 at 5 mg/kg, po administered for 21 days by immunoblotting; format: functional, organism-based; set-up: dose 5 mg/kg; how it was run: as §4
[19] = test system: Mus musculus; assay: Toxicity in C57BL/6J mouse assessed as affect on complete blood count analysis at 5 mg/kg, po for 3 weeks; format: organism-based; set-up: dose 5 mg/kg, route oral; settings: in vivo, 504 h; how it was run: as §1
[20] = test system: Mus musculus; assay: Induction of neurogenesis in C57BL/6J mouse hippocampus dentate gyrus assessed as progenitor cell proliferation at 5 mg/kg, po administered for 21 days by DAPI and BrdU staining based fluorescence microscopy; format: functional, organism-based; set-up: dose 5 mg/kg
How it was run: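 Adult male C57BL/6J mice were gavaged at 5 mg/kg for 21 days and then given BrdU at 50 mg/kg i.p. Mice were perfused with 4% paraformaldehyde 2 h later. Paraffin sections had citrate antigen retrieval and 2 N HCl treatment, then were stained with anti-BrdU-FITC at 4 °C for 16 h and with DAPI. BrdU-positive cells in the dentate gyrus were counted by fluorescence microscopy.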

[21] = Cytotoxicity at E17 rat primary cortical neurons assessed as cell death at 5 uM by LDH assay; format: cell-based; settings: cerebral cortex neuron
[22] = test system: Mus musculus; assay: Toxicity in C57BL/6J mouse assessed as pathological changes in muscle at 5 mg/kg, po for 3 weeks; format: organism-based, Muscle tissue; set-up: dose 5 mg/kg, route oral; settings: in vivo, 504 h; how it was run: as §1
[23] = test system: Mus musculus; assay: Toxicity in C57BL/6J mouse assessed as pathological changes in heart at 5 mg/kg, po for 3 weeks; format: organism-based; set-up: dose 5 mg/kg, route oral; settings: in vivo, 504 h; how it was run: as §1
[24] = target: BDNF/NT-3 growth factors receptor (Rattus norvegicus) (UniProt Q63604); assay: Agonist activity at TrkB in E16 rat embryonic cortical neurons assessed as inhibition of glutamate-induced caspase 3 activation at 50 to 500 nM after 30 mins followed by 16 hrs of 50 uM glutamate-challenge by ELISA; format: functional; how it was run: as §2
[25] = test system: Mus musculus; assay: Toxicity in C57BL/6J mouse assessed as pathological changes in hippocampus at 5 mg/kg, po for 3 weeks; format: organism-based; set-up: dose 5 mg/kg, route oral; settings: in vivo, 504 h; how it was run: as §1
[26] = test system: Mus musculus; assay: Neuroprotective activity in TrkB F616A knock in mouse assessed as inhibition of kainic acid-induced caspase 3 activation in brain homogenates at 5 mg/kg, po administered 4 hrs prior to kainic acid challenge measured after 4 days by immunoblotting in presence of TrkB F616A inhibitor 1NMPP1; format: functional, organism-based; set-up: dose 5 mg/kg
How it was run: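 TrkB F616A knock-in mice, 2–3 months old, were given 1NMPP1 at 25 µM in drinking water one day beforehand. They were then gavaged with compound at 5 mg/kg, followed 4 h later by kainic acid at 20 mg/kg. Brains were taken 4 days later, homogenized and ultracentrifuged. 40 µg of supernatant was immunoblotted.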

[27] = test system: Mus musculus; assay: Toxicity in C57BL/6J mouse assessed as pathological changes in intestine at 5 mg/kg, po for 3 weeks; format: organism-based; set-up: dose 5 mg/kg, route oral; settings: in vivo, 504 h; how it was run: as §1
[28] = test system: Mus musculus; assay: Neuroprotective activity in C57BL/6J mouse assessed as inhibition of kainic acid-induced caspase 3 activation in hippocampus region at 5 mg/kg, po administered 2 to 8 hrs prior to kainic acid challenge measured after 4 hrs by immunoblotting; format: functional, organism-based; set-up: dose 5 mg/kg
[29] = test system: Mus musculus; assay: Toxicity in C57BL/6J mouse assessed as pathological changes in kidney at 5 mg/kg, po for 3 weeks; format: organism-based; set-up: dose 5 mg/kg, route oral; settings: in vivo, 504 h; how it was run: as §1

Activity [4]: Active
Activity [5]: Active
inhibition [6]: Active
Activity [24]: Active
Structure (SMILES): O=c1cc(-c2ccccc2)oc2c(O)c(O)ccc12 [7,8-DIHYDROXYFLAVONE]
Activity [1]: inactive
Activity [2]: Non-toxic
Activity [3]: Active
Activity [7]: Active
Activity [8]: Non-toxic
Activity [9]: Active
Activity [10]: Non-toxic
Activity [11]: inactive
Activity [12]: Non-toxic
Activity [13]: Non-toxic
Activity [14]: Non-toxic
Activity [15]: Non-toxic
Activity [16]: Dose-dependent effect
inhibition [17]: Active
Activity [18]: Active
Activity [19]: Non-toxic
Activity [20]: Active
Activity [21]: Non-toxic
Activity [22]: Non-toxic
Activity [23]: Non-toxic
Activity [25]: Non-toxic
inhibition [26]: inactive
Activity [27]: Non-toxic
inhibition [28]: Active
Activity [29]: Non-toxic
